This is an account of results in ChEMBL document CHEMBL1151991, “Cytotoxic guanidine alkaloids from Pterogyne nitens” (J Nat Prod, 2009).

≈ marks a conversion by molar mass, not a printed value.

Format in all cases: functional, cell-based
For one assay, the system named is SF-295. The assay can be described thus: Cytotoxicity against human SF295 cells after 3 days by MTT assay. Particulars: SF-295, 72 h. The method in brief:
(§1)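 Cells kept in RPMI-1640 with 10% fetal calf serum, 2 mM glutamine, streptomycin and penicillin at 37 °C, 5% CO2. Seeded at 10^5 cells/well (adherent) or 0.3 × 10^6 cells/well (suspension). […] Medium then replaced by 0.5 mg/mL MTT for 3 h, formazan dissolved in DMSO, absorbance read. IC50 by modified NCI protocol.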
In general terms: Tetrazolium assays rely on reduction of a dye to a coloured formazan, in cell work by metabolically active cells.

Another assay deals with HL-60. The assay can be described thus: Cytotoxicity against human HL60 cells after 3 days by MTT assay. Particulars: HL-60, 72 h. The method in brief: as §1
In another assay the test system is HCT-8. The assay can be described thus: Cytotoxicity against human HCT8 cells after 3 days by MTT assay. Particulars: HCT-8, 72 h. The method in brief:
as §1

In the next assay the test system is MDA-MB-435. The experiment in a line: Cytotoxicity against human MDA-MB-435 cells after 3 days by MTT assay. Particulars: MDA-MB-435, 72 h. An outline of the steps:
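Seeded at 10^5 cells/well (adherent) or 0.3 × 10^6 cells/well (suspension). Medium then replaced by 0.5 mg/mL MTT for 3 h, formazan dissolved in DMSO, absorbance read. IC50 by modified NCI protocol.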

A word on the IC50: it is the concentration that gives 50% inhibition. Read a high IC50 as lower potency.

For the compound `CC(C)=CCC/C(C)=C/CN=C(N)N` [NITENSIDINE D], the IC50 in the assay with SF-295, in the assay on HL-60, in the assay with HCT-8 and with MDA-MB-435 was > 5 µg/mL in each case.

As for `CC(C)=CCN(CC=C(C)C)C(=N)N` [PTEROGYNINE], the IC50 with SF-295, in the assay with HL-60, in the assay on HCT-8 and in the assay with MDA-MB-435 was > 5 µg/mL throughout.

Take `CC(C)=CCN=C(N)N` [GALEGINE]: the IC50 in the assay on SF-295, in the assay on HL-60, with HCT-8 and in the assay on MDA-MB-435 was > 5 µg/mL in each case.

As to `CC(C)=CCNC(=N)NCC=C(C)C` [PTEROGYNIDINE], the half-maximal inhibitory concentration (IC50) in the assay on SF-295, in the assay on HL-60, in the assay with HCT-8 and with MDA-MB-435 was > 5 µg/mL each time.

Consider `CC(C)=C/C=C/C1(C)CCN=C(N)N1` (stereo not given) [NITENSIDINE E], for which the IC50 with SF-295 was 4.9 µg/mL (≈ 25.3 µM); with HL-60, 3.6 µg/mL (≈ 18.6 µM); in the assay with HCT-8, > 5 µg/mL; in the assay with MDA-MB-435 it was > 5 µg/mL.
